Assay results from ChEMBL document CHEMBL1146117, “Inhibitors of human mitotic kinesin Eg5: characterization of the 4-phenyl-tetrahydroisoquinoline lead series” (Bioorg Med Chem Lett, 2006).

Columns and labels:
[1] = target: T1, Kinesin-like protein KIF11 (Homo sapiens, UniProt P52732); assay: Inhibition of Eg5 by ATPase assay; format: functional
T1 sequence (P52732 whole entry): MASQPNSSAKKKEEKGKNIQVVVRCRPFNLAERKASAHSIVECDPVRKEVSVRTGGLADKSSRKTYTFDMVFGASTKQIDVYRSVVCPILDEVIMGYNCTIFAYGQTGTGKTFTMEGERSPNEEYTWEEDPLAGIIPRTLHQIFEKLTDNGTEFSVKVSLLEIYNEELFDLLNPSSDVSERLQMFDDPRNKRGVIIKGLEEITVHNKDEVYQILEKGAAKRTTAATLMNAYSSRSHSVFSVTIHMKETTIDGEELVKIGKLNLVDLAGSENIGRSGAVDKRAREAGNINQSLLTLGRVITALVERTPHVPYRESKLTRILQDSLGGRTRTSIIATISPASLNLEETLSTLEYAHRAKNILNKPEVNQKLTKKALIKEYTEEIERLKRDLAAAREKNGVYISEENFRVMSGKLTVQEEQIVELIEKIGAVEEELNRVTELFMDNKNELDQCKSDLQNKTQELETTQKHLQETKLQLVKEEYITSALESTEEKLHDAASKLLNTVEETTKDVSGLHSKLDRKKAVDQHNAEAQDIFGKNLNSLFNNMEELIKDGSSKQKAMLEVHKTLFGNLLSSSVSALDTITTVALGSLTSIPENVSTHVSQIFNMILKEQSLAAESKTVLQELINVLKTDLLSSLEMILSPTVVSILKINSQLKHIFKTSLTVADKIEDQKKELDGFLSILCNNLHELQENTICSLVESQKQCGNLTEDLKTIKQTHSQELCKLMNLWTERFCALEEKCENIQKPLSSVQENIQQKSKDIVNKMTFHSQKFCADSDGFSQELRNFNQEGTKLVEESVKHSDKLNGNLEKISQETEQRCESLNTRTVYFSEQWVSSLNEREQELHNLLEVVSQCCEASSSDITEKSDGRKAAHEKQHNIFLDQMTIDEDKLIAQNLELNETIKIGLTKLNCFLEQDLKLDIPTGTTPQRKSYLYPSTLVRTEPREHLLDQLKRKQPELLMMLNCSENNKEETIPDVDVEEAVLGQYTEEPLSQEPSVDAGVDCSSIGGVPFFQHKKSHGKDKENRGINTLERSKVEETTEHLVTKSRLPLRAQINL
Summary of the method: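 Eg5 motor-domain protein ATPase activity read with a Kinase-Glo luminescent ATP kit. IC50 taken from dose–response curves of triplicate data points. Values are means ± SD of three independent experiments.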

A2780 [2] = assay: Antiproliferative activity against human A2780 cells; format: functional, cell-based
Summary of the method: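 A2780 ovarian carcinoma cells were exposed to compound for 72 h. IC50 derived from dose–response curves of triplicate data points, reported as the mean ± SD of three independent experiments.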

A2780 [3] = assay: Mitotic index in A2780 cells at M phase at 0.1 uM; format: functional, Homo sapiens
Summary of the method: (§1)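 A2780 cells were treated for 17 h at 0.257 or 0.328 µM, with nocodazole 0.1 µM as positive control and DMSO 0.08% as negative control. Cell-cycle profile (% G1, S, G2+M) and mitotic index (% cells in M phase) were quantified by flow cytometry.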

A2780 [4] = assay: Cell cycle arrest in A2780 cells by accumulation at S phase at 0.1 uM; format: functional, Homo sapiens; summary of the method: as §1
A2780 [5] = assay: Cell cycle arrest in A2780 cells by accumulation at G1 phase at 0.1 uM; format: functional, Homo sapiens; summary of the method: as §1
A2780 [6] = assay: Cell cycle arrest in A2780 cells by accumulation at G2/M phase at 0.1 uM; format: functional, Homo sapiens; summary of the method: as §1

| Compound | IC50 [1] [µM] | IC50 (A2780 [2]) [µM] | other results |
| --- | --- | --- | --- |
| Cc1ccc2c(c1C)CNCC2c1ccccc1 (configuration not stated) | 8.33 | 9.04 | – |
| Cc1ccc2c(c1C)CN(CCN)CC2c1ccccc1 (configuration not stated) | 2.27 | 2.31 | – |
| CN(C)C(=O)N1Cc2c(ccc(Cl)c2Cl)C(c2cccc(O)c2)C1 (configuration not stated) | 1.27 | 3.44 | – |
| CNC(=O)N1Cc2c(ccc(C)c2C)C(c2ccccc2)C1 (configuration not stated) | > 25 | – | – |
| COc1cccc2c1CN(C(=O)N(C)C)CC2c1cccc(O)c1 (configuration not stated) | 1.78 | 0.332 | – |
| Cc1ccc2c(c1C)CN(C(=O)N(C)C)CC2c1cccc(Cl)c1 (configuration not stated) | 3.48 | 3.02 | – |
| Cc1ccc2c(c1C)CN(C(N)=O)CC2c1ccccc1 (configuration not stated) | > 25 | – | – |
| CN(C)C(=O)N1Cc2ccccc2C(c2cccc(O)c2)C1 (configuration not stated) | > 25 | – | – |
| CCOC(=O)N1Cc2c(ccc(C)c2C)C(c2ccccc2)C1 (configuration not stated) | > 25 | – | – |
| Cc1ccc2c(c1C)CN(CCn1cccc1)CC2c1ccccc1 (configuration not stated) | > 25 | – | – |
| CN(C)C(=O)N1Cc2c(Cl)cccc2C(c2cccc(O)c2)C1 (configuration not stated) | > 25 | – | – |
| COC(=O)Nc1nc2cc(C(=O)c3cccs3)ccc2[nH]1 [NOCODAZOLE] | – | – | Activity (A2780 [3]): 23.7%; Activity (A2780 [4]): 15.7%; Activity (A2780 [5]): 12%; Activity (A2780 [6]): 62.1% |
| Cc1ccc2c(c1C)CN(CCCN)CC2c1ccccc1 (configuration not stated) | 3.06 | 2.42 | – |

More lines, main results first:

| IC50 [1] [µM] | IC50 (A2780 [2]) [µM] | Compound | other results |
| --- | --- | --- | --- |
| > 25 | – | Cc1ccc2c(c1C)CN(S(C)(=O)=O)CC2c1ccccc1 (configuration not stated) | – |
| 5.44 | 1.21 | Cc1ccc2c(c1C)CN(C(=O)N(C)CCCN(C)C)CC2c1ccccc1 (configuration not stated) | – |
| 12.8 | 2.83 | Cc1ccc2c(c1C)CN(C(=O)N1CCCCC1)CC2c1ccccc1 (configuration not stated) | – |
| 12.8 | 2.92 | COc1ccc2c(c1OC)CN(C(=O)N(C)C)CC2c1cccc(O)c1 (configuration not stated) | – |
| 0.617 | 0.402 | COc1ccc2c(c1)CN(C(=O)N(C)C)CC2c1cccc(O)c1 (configuration not stated) | – |
| > 25 | – | CN(C)C(=O)N1Cc2c(F)cccc2C(c2cccc(O)c2)C1 (configuration not stated) | – |
| 13.2 | – | Cc1ccc2c(c1C)CN(C(=O)N(C)C)CC2c1cccc(C(F)(F)F)c1 (configuration not stated) | – |
| 16.4 | 7.77 | Cc1ccc2c(c1C)CN(C(=O)c1ccccc1)CC2c1ccccc1 (configuration not stated) | – |
| 2.75 | 1.2 | Cc1ccc2c(c1C)CN(C(=O)N(C)C)CC2c1ccccc1 (configuration not stated) | – |
